Activity calls are given as the source filed them. No cut-off for these calls is given here.
test system: Klebsiella pneumoniae; experiment: Antibacterial activity against drug-resistant carbapenemase producing Klebsiella pneumoniae clinical isolate KP-14-3 after 16 to 20 hrs by broth microdilution method; type: functional
Procedure, shortened: (§1)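 CLSI broth microdilution in Mueller-Hinton broth. A 4-6 h culture was diluted to about 10⁶ CFU/mL and mixed 1:1 with compound dilutions prepared at 256 to 0.5 µg/mL from aqueous stocks. Plates were incubated at 37 °C for 16-20 h and read visually for MIC. Each concentration was run in duplicate, and the experiment was repeated at least twice. Vancomycin and meropenem were comparators.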

Structure (SMILES)	MIC [µg/mL]
CCCCCCCC[N+](C)(C)CC(=O)Nc1ccc(C(=O)/C=C/c2ccc(C)cc2)cc1.[Cl-]	8

test system: Escherichia coli; experiment: Antibacterial activity against drug-resistant NDM1 producing Escherichia coli clinical isolate EC-13-49 after 16 to 20 hrs by broth microdilution method; type: functional; procedure, shortened: as §1

Structure (SMILES)	MIC [µg/mL]
CCCCCCCC[N+](C)(C)CC(=O)Nc1ccc(C(=O)/C=C/c2ccc(C)cc2)cc1.[Cl-]	4

test system: Escherichia coli; experiment: Induction of cytoplasmic membrane depolarization in Escherichia coli ATCC 25922 at 10 to 20 ug/ml measured every 2 mins for 12 mins by DiSC35 dye-based fluorescence assay; type: functional, organism-based
Procedure, shortened: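 Mid-log cells (~10⁸ CFU/mL) were suspended in PBS (S. aureus) or HEPES/glucose/KCl with EDTA (E. coli). They were preloaded with DiSC3(5) for 30 min (S. aureus) or 40 min (E. coli), and baseline fluorescence was read for 8 min. Compound was added to 20 µg/mL final, and fluorescence (ex 622/em 670 nm) was read every 2 min for 12 min. Water served as control.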

Structure (SMILES)	Activity
CCCCCCCC[N+](C)(C)CC(=O)Nc1ccc(C(=O)/C=C/c2ccc(C)cc2)cc1.[Cl-]	Active

test system: Staphylococcus aureus; experiment: Antibacterial activity against methicillin-resistant Staphylococcus aureus clinical isolate 0906202 after 16 to 20 hrs by broth microdilution method; type: functional; procedure, shortened: as §1

Structure (SMILES)	MIC [µg/mL]
CCCCCCCC[N+](C)(C)CC(=O)Nc1ccc(C(=O)/C=C/c2ccc(C)cc2)cc1.[Cl-]	4

test system: Staphylococcus aureus; experiment: Antibacterial activity against methicillin-resistant Staphylococcus aureus clinical isolate 1105183 cono7 after 16 to 20 hrs by broth microdilution method; type: functional; procedure, shortened: as §1

Structure (SMILES)	MIC [µg/mL]
CCCCCCCC[N+](C)(C)CC(=O)Nc1ccc(C(=O)/C=C/c2ccc(C)cc2)cc1.[Cl-]	1

test system: Escherichia coli; experiment: Antibacterial activity against drug-resistant NDM1 producing Escherichia coli clinical isolate CF-13-61 after 16 to 20 hrs by broth microdilution method; type: functional; procedure, shortened: as §1

Structure (SMILES)	MIC [µg/mL]
CCCCCCCC[N+](C)(C)CC(=O)Nc1ccc(C(=O)/C=C/c2ccc(C)cc2)cc1.[Cl-]	32

test system: Escherichia coli; experiment: Induction of inner membrane permeabilization in Escherichia coli ATCC 25922 at 10 to 20 ug/ml measured every 2 mins for 12 mins by propidium iodide staining-based fluorescence assay; type: functional, organism-based
Procedure, shortened: (§2)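 Mid-log cells (~10⁸ CFU/mL) were suspended in PBS (S. aureus) or HEPES/glucose/KCl (E. coli). They were preincubated with propidium iodide for 30 min (S. aureus) or 40 min (E. coli), and baseline fluorescence was read for 8 min. Compound was added to 20 µg/mL final, and fluorescence (ex 535/em 617 nm) was read every 2 min for 12 min.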

Structure (SMILES)	Activity
CCCCCCCC[N+](C)(C)CC(=O)Nc1ccc(C(=O)/C=C/c2ccc(C)cc2)cc1.[Cl-]	Active

test system: Klebsiella pneumoniae; experiment: Antibacterial activity against drug-resistant carbapenemase producing Klebsiella pneumoniae clinical isolate KP-14-18 after 16 to 20 hrs by broth microdilution method; type: functional; procedure, shortened: as §1

Structure (SMILES)	MIC [µg/mL]
CCCCCCCC[N+](C)(C)CC(=O)Nc1ccc(C(=O)/C=C/c2ccc(C)cc2)cc1.[Cl-]	16

test system: Klebsiella pneumoniae; experiment: Antibacterial activity against drug-resistant carbapenemase producing Klebsiella pneumoniae clinical isolate KP-14-8 after 16 to 20 hrs by broth microdilution method; type: functional; procedure, shortened: as §1

Structure (SMILES)	MIC [µg/mL]
CCCCCCCC[N+](C)(C)CC(=O)Nc1ccc(C(=O)/C=C/c2ccc(C)cc2)cc1.[Cl-]	4

test system: Escherichia coli; experiment: Antibacterial activity against drug-resistant NDM1 producing Escherichia coli clinical isolate 1460 after 16 to 20 hrs by broth microdilution method; type: functional; procedure, shortened: as §1

Structure (SMILES)	MIC [µg/mL]
CCCCCCCC[N+](C)(C)CC(=O)Nc1ccc(C(=O)/C=C/c2ccc(C)cc2)cc1.[Cl-]	8

test system: Klebsiella pneumoniae; experiment: Antibacterial activity against drug-resistant carbapenemase producing Klebsiella pneumoniae clinical isolate KP-14-1 after 16 to 20 hrs by broth microdilution method; type: functional; procedure, shortened: as §1

Structure (SMILES)	MIC [µg/mL]
CCCCCCCC[N+](C)(C)CC(=O)Nc1ccc(C(=O)/C=C/c2ccc(C)cc2)cc1.[Cl-]	8

test system: Klebsiella pneumoniae; experiment: Antibacterial activity against drug-resistant carbapenemase producing Klebsiella pneumoniae clinical isolate KP-14-45 after 16 to 20 hrs by broth microdilution method; type: functional; procedure, shortened: as §1

Structure (SMILES)	MIC [µg/mL]
CCCCCCCC[N+](C)(C)CC(=O)Nc1ccc(C(=O)/C=C/c2ccc(C)cc2)cc1.[Cl-]	4

test system: Staphylococcus aureus; experiment: Antibacterial activity against methicillin-resistant Staphylococcus aureus clinical isolate 1208143 after 16 to 20 hrs by broth microdilution method; type: functional; procedure, shortened: as §1

Structure (SMILES)	MIC [µg/mL]
CCCCCCCC[N+](C)(C)CC(=O)Nc1ccc(C(=O)/C=C/c2ccc(C)cc2)cc1.[Cl-]	2

test system: Staphylococcus aureus; experiment: Antibacterial activity against methicillin-resistant Staphylococcus aureus clinical isolate 1207007 after 16 to 20 hrs by broth microdilution method; type: functional; procedure, shortened: as §1

Structure (SMILES)	MIC [µg/mL]
CCCCCCCC[N+](C)(C)CC(=O)Nc1ccc(C(=O)/C=C/c2ccc(C)cc2)cc1.[Cl-]	0.5

test system: Klebsiella pneumoniae; experiment: Antibacterial activity against drug-resistant carbapenemase producing Klebsiella pneumoniae clinical isolate KP-13-55 after 16 to 20 hrs by broth microdilution method; type: functional; procedure, shortened: as §1

Structure (SMILES)	MIC [µg/mL]
CCCCCCCC[N+](C)(C)CC(=O)Nc1ccc(C(=O)/C=C/c2ccc(C)cc2)cc1.[Cl-]	16

test system: Escherichia coli; experiment: Antibacterial activity against drug-resistant NDM1 producing Escherichia coli clinical isolate Ecl-14-58 after 16 to 20 hrs by broth microdilution method; type: functional; procedure, shortened: as §1

Structure (SMILES)	MIC [µg/mL]
CCCCCCCC[N+](C)(C)CC(=O)Nc1ccc(C(=O)/C=C/c2ccc(C)cc2)cc1.[Cl-]	4

test system: Klebsiella pneumoniae; experiment: Antibacterial activity against drug-resistant carbapenemase producing Klebsiella pneumoniae clinical isolate KP-14-5 after 16 to 20 hrs by broth microdilution method; type: functional; procedure, shortened: as §1

Structure (SMILES)	MIC [µg/mL]
CCCCCCCC[N+](C)(C)CC(=O)Nc1ccc(C(=O)/C=C/c2ccc(C)cc2)cc1.[Cl-]	4

test system: Staphylococcus aureus; experiment: Antibacterial activity against methicillin-resistant Staphylococcus aureus clinical isolate 1104060 after 16 to 20 hrs by broth microdilution method; type: functional; procedure, shortened: as §1

Structure (SMILES)	MIC [µg/mL]
CCCCCCCC[N+](C)(C)CC(=O)Nc1ccc(C(=O)/C=C/c2ccc(C)cc2)cc1.[Cl-]	4

test system: Enterococcus faecalis; experiment: Antibacterial activity against Enterococcus faecalis ATCC 29212 after 16 to 20 hrs by broth microdilution method; type: functional
Procedure, shortened: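 Broth microdilution per CLSI. Bacteria grown 4-6 h (about 10⁸ CFU/mL), then diluted to about 10⁶ CFU/mL. Medium: Mueller-Hinton broth, except Luria-Bertani broth for E. coli. Compounds in sterile water, twofold series 256-0.5 µg/mL, mixed 1:1 with inoculum, 37 °C for 16-20 h. MIC is the lowest concentration without visible growth. Duplicate wells; experiment repeated at least twice.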

Structure (SMILES)	MIC [µg/mL]
CCCCCCCC[N+](C)(C)CC(=O)Nc1ccc(C(=O)/C=C/c2ccc(C)cc2)cc1.[Cl-]	1

test system: Staphylococcus aureus; experiment: Antibacterial activity against methicillin-resistant Staphylococcus aureus clinical isolate 20131012632sau after 16 to 20 hrs by broth microdilution method; type: functional; procedure, shortened: as §1

Structure (SMILES)	MIC [µg/mL]
CCCCCCCC[N+](C)(C)CC(=O)Nc1ccc(C(=O)/C=C/c2ccc(C)cc2)cc1.[Cl-]	2

test system: Staphylococcus aureus; experiment: Induction of inner membrane permeabilization in Staphylococcus aureus ATCC 29213 at 10 to 20 ug/ml measured every 2 mins for 12 mins by propidium iodide staining-based fluorescence assay; type: functional, organism-based; procedure, shortened: as §2

Structure (SMILES)	Activity
CCCCCCCC[N+](C)(C)CC(=O)Nc1ccc(C(=O)/C=C/c2ccc(C)cc2)cc1.[Cl-]	Active

From ChEMBL document CHEMBL4138242, “Synthesis and antibacterial evaluation of novel cationic chalcone derivatives possessing broad spectrum antibacterial activity” (Eur J Med Chem, 2018)
